Experimental data from ChEMBL document CHEMBL1153568, “Synthesis and anticonvulsant activity of N-(2-hydroxyethyl) cinnamamide derivatives” (Eur J Med Chem, 2009).
Calls of active or inactive are those of the source.

Columns and labels:
Mus musculus [1] = assay: Anticonvulsant activity in Kunming mouse assessed as protection against maximal electroshock-induced seizures at 300 mg/kg, ip after 4 hrs; assay type: functional, organism-based; design: dose 300 mg/kg
Summary of the method: (§1)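 Maximal electroshock test in mice, five per group, dosed i.p. with suspension in 1:19 DMSO/saline plus 0.5% methylcellulose; seizures evoked at 0.5 h or 4 h after dosing. Protection defined as abolition of hind leg tonic maximal extension; scored as number protected/number tested.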

Mus musculus [2] = assay: Anticonvulsant activity in Kunming mouse assessed as protection against maximal electroshock-induced seizures at 100 mg/kg, ip after 4 hrs; assay type: functional, organism-based; design: dose 100 mg/kg; summary of the method: as §1
Mus musculus [3] = assay: Anticonvulsant activity in ip dosed Kunming mouse assessed as protection against maximal electroshock-induced seizures; assay type: functional
Summary of the method: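 Phase II quantification: mice (ten per dose) dosed i.p. with compound suspended in 1:19 DMSO/saline, 0.5% methylcellulose; MES given 30 min later, protection being abolition of hind leg tonic extension. ED50, dose protecting 50% of animals, reported with 95% confidence limits.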

[4] = Neurotoxicity in ip dosed Kunming mouse by rotarod test; assay type: toxicity, organism-based; conditions: in vivo
Mus musculus [5] = assay: Protective index, ratio of TD50 for neurotoxicity to ED50 for anticonvulsant activity in ip dosed Kunming mouse; assay type: functional
Mus musculus [6] = assay: Anticonvulsant activity in Kunming mouse assessed as protection against maximal electroshock-induced seizures at 30 mg/kg, ip after 4 hrs; assay type: functional, organism-based; design: dose 30 mg/kg; summary of the method: as §1
Mus musculus [7] = assay: Anticonvulsant activity against subcutaneous pentylenetetrazole-induced seizures in Kunming mouse assessed as clonic seizures of at 50 mg/kg, ip after 0.5 hrs; assay type: functional
Summary of the method: (§2)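 Test agent given i.p. (suspension in 1:19 DMSO/saline, 0.5% methylcellulose); 30 min later PTZ 85 mg/kg in saline given sc. Animals kept in individual cages, watched 30 min; clonic seizures, tonic seizures and deaths counted, expressed as percent.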

Mus musculus [8] = assay: Anticonvulsant activity against subcutaneous pentylenetetrazole-induced seizures in Kunming mouse assessed as tonic seizures of at 50 mg/kg, ip after 0.5 hrs; assay type: functional; summary of the method: as §2
Mus musculus [9] = assay: Toxicity in Kunming mouse assessed as subcutaneous pentylenetetrazole-induced lethality at 50 mg/kg, ip after 0.5 hrs; assay type: organism-based; design: dose 50 mg/kg; conditions: in vivo, sc
Summary of the method: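 Test article at 50 mg/kg i.p. in 1:19 (vol/vol) DMSO/saline with 0.5% methylcellulose. After 30 min, pentylenetetrazole at 85 mg/kg in saline was given sc. Animals were caged individually and watched for 30 min, with clonic and tonic seizures and deaths counted.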

Mus musculus [10] = assay: Anticonvulsant activity against isoniazid-induced seizures in Kunming mouse assessed as clonic seizures of at 50 mg/kg, ip after 0.5 hrs; assay type: functional; conditions: route intraperitoneal
Summary of the method: (§3)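 Compounds suspended in 1:19 DMSO/saline containing 0.5% methylcellulose and given i.p.; after 30 min mice received isoniazid 250 mg/kg i.p., a dose convulsing 100% of animals. Each mouse housed singly and observed 1 h; percent of animals with clonic and tonic seizures, and lethality, recorded.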

Mus musculus [11] = assay: Anticonvulsant activity against 3-mercaptopropionic acid-induced seizures in Kunming mouse assessed as clonic seizures of at 50 mg/kg, ip after 0.5 hrs; assay type: functional; conditions: route intraperitoneal
Summary of the method: (§4)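 Mice given test agent i.p. as suspension in 1:19 DMSO/saline with 0.5% methylcellulose; 30 min later 60 mg/kg 3-mercaptopropionic acid in saline injected sc. Latency and duration of convulsions, latency and percentage lethality recorded over 1 h after convulsant; clonic and tonic seizure incidence reported as percent of animals.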

Mus musculus [12] = assay: Anticonvulsant activity against isoniazid-induced seizures in Kunming mouse assessed as tonic seizures of at 50 mg/kg, ip after 0.5 hrs; assay type: functional; conditions: route intraperitoneal; summary of the method: as §3
Mus musculus [13] = assay: Toxicity in Kunming mouse assessed as isoniazid-induced lethality at 50 mg/kg, ip after 0.5 hrs; assay type: organism-based; design: dose 50 mg/kg, route intraperitoneal; conditions: in vivo
Summary of the method: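 Mice were dosed i.p. at 50 mg/kg with a suspension in 1:19 (vol/vol) DMSO/saline containing 0.5% methylcellulose. Isoniazid (250 mg/kg, i.p.) was given 30 min later. Mice were then housed singly and observed for 1 h, scoring clonic seizures, tonic seizures and deaths.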

Mus musculus [14] = assay: Anticonvulsant activity against 3-mercaptopropionic acid-induced seizures in Kunming mouse assessed as tonic seizures of at 50 mg/kg, ip after 0.5 hrs; assay type: functional; conditions: route intraperitoneal; summary of the method: as §4
Mus musculus [15] = assay: Toxicity in Kunming mouse assessed as 3-mercaptopropionic acid-induced lethality at 50 mg/kg, ip after 0.5 hrs; assay type: organism-based; design: dose 50 mg/kg, route intraperitoneal; conditions: in vivo
Summary of the method: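 Compound given i.p. at 50 mg/kg as a suspension in 1:19 (vol/vol) DMSO/saline (0.9% NaCl) with 0.5% methylcellulose. At 30 min, 3-mercaptopropionic acid at 60 mg/kg in saline was injected sc. Convulsion latency and duration, and the latency and percentage of lethality, were recorded over the following 1 h.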

Mus musculus [16] = assay: Anticonvulsant activity against thiosemicarbazide-induced seizures in Kunming mouse assessed as clonic seizures of at 50 mg/kg, ip after 2.5 hrs; assay type: functional; conditions: route intraperitoneal
Mus musculus [17] = assay: Anticonvulsant activity against thiosemicarbazide-induced seizures in Kunming mouse assessed as tonic seizures of at 50 mg/kg, ip after 2.5 hrs; assay type: functional; conditions: route intraperitoneal
Mus musculus [18] = assay: Toxicity in Kunming mouse assessed as thiosemicarbazide-induced lethality at 50 mg/kg, ip after 2.5 hrs; assay type: organism-based; design: dose 50 mg/kg, route intraperitoneal; conditions: in vivo
Mus musculus [19] = assay: Anticonvulsant activity in Kunming mouse assessed as protection against maximal electroshock-induced seizures at 30 mg/kg, ip after 30 mins; assay type: functional, organism-based; design: dose 30 mg/kg; summary of the method: as §1
Mus musculus [20] = assay: Anticonvulsant activity in Kunming mouse assessed as protection against maximal electroshock-induced seizures at 100 mg/kg, ip after 30 mins; assay type: functional, organism-based; design: dose 100 mg/kg; summary of the method: as §1

Question: With `O=C(NCCO)c1ccccc1` as the molecule, how does the Activity (Mus musculus [1]) read?
Answer: inactive

Question: For `O=C(/C=C/c1ccc(Cl)cc1)NCCO`, which Activity (Mus musculus [2]) is on record?
Answer: inactive

Question: And the ED50 (Mus musculus [3])?
Answer: 73.4 mg/kg

Question: What about the TD50 [4] of the same molecule?
Answer: 98.4 mg/kg

Question: What about the “Ratio TD50/ED50” value (Mus musculus [5]) of the same molecule?
Answer: 1.3

Question: Which results are given for `O=C(/C=C/c1ccccc1)NCCO` [IDROCILAMIDE]?
Answer: Activity (Mus musculus [6]): inactive; ED50 (Mus musculus [3]): 17.7 mg/kg; TD50 [4]: 155 mg/kg; Ratio TD50/ED50 (Mus musculus [5]): 8.8; Activity (Mus musculus [7]): 100%; Activity (Mus musculus [8]): 20%; Activity (Mus musculus [9]): 10%; Activity (Mus musculus [10]): 100%; Activity (Mus musculus [11]): 100%; Activity (Mus musculus [12]): 70%; Activity (Mus musculus [13]): 20%; Activity (Mus musculus [14]): 10%; Activity (Mus musculus [15]): 10%; Activity (Mus musculus [16]): 100%; Activity (Mus musculus [17]): 40%; Activity (Mus musculus [18]): 30%

Question: Which Activity (Mus musculus [2]) does the source give for `COc1ccc(/C=C/C(=O)NCCO)cc1` here?
Answer: inactive

Question: What does the source list for `CN(C)c1ccc(/C=C/C(=O)NCCO)cc1`?
Answer: Activity (Mus musculus [2]): inactive; ED50 (Mus musculus [3]): 66.1 mg/kg; TD50 [4]: 304 mg/kg; Ratio TD50/ED50 (Mus musculus [5]): 4.6

Question: Which Activity (Mus musculus [1]) does the source give for `O=C(Cc1ccccc1)NCCO` here?
Answer: inactive

Question: Which results are given for `O=C(/C=C/c1ccc2c(c1)OCO2)NCCO`?
Answer: Activity (Mus musculus [6]): inactive; ED50 (Mus musculus [3]): 32.4 mg/kg; TD50 [4]: 105 mg/kg; Ratio TD50/ED50 (Mus musculus [5]): 3.3

Question: With `Cc1ccc(/C=C/C(=O)NCCO)cc1` as the molecule, how does the Activity (Mus musculus [2]) read?
Answer: inactive

Question: For `NC(=O)N1c2ccccc2C=Cc2ccccc21` [CARBAMAZEPINE], which ED50 (Mus musculus [3]) is on record?
Answer: 8.8 mg/kg

Question: And the Activity (Mus musculus [7])?
Answer: 100%

Question: What about the Activity (Mus musculus [8]) of the same molecule?
Answer: 0%

Question: And the Activity (Mus musculus [9])?
Answer: 10%

Question: And the Activity (Mus musculus [10])?
Answer: 50%

Question: What about the Activity (Mus musculus [11]) of the same molecule?
Answer: 100%

Question: What about the Activity (Mus musculus [12]) of the same molecule?
Answer: 0%

Question: What about the Activity (Mus musculus [13]) of the same molecule?
Answer: 0%

Question: And the Activity (Mus musculus [14])?
Answer: 0%

Question: What about the Activity (Mus musculus [16]) of the same molecule?
Answer: 100%

Question: What about the Activity (Mus musculus [17]) of the same molecule?
Answer: 0%

Question: What about the Activity (Mus musculus [18]) of the same molecule?
Answer: 20%

Question: With `O=C(/C=C/c1cccc(Cl)c1)NCCO` as the molecule, how does the Activity (Mus musculus [6]) read?
Answer: inactive

Question: What about the ED50 (Mus musculus [3]) of the same molecule?
Answer: 25 mg/kg

Question: What about the TD50 [4] of the same molecule?
Answer: 127 mg/kg

Question: What about the “Ratio TD50/ED50” value (Mus musculus [5]) of the same molecule?
Answer: 5.1

Question: And the Activity (Mus musculus [13])?
Answer: 20%

Question: With `O=C(/C=C/c1ccc(Br)cc1)NCCO` as the molecule, how does the Activity (Mus musculus [2]) read?
Answer: inactive

Question: And the ED50 (Mus musculus [3])?
Answer: 76 mg/kg

Question: What about the TD50 [4] of the same molecule?
Answer: 98.3 mg/kg

Question: And the “Ratio TD50/ED50” value (Mus musculus [5])?
Answer: 1.3

Question: For `O=C(/C=C/c1cccc(F)c1)NCCO`, which Activity (Mus musculus [19]) is on record?
Answer: Active

Question: And the Activity (Mus musculus [6])?
Answer: inactive

Question: What about the ED50 (Mus musculus [3]) of the same molecule?
Answer: 17 mg/kg

Question: And the TD50 [4]?
Answer: 211 mg/kg

Question: What about the “Ratio TD50/ED50” value (Mus musculus [5]) of the same molecule?
Answer: 12.4

Question: What about the Activity (Mus musculus [7]) of the same molecule?
Answer: 100%

Question: What about the Activity (Mus musculus [8]) of the same molecule?
Answer: 40%

Question: What about the Activity (Mus musculus [9]) of the same molecule?
Answer: 20%

Question: And the Activity (Mus musculus [11])?
Answer: 100%

Question: What about the Activity (Mus musculus [14]) of the same molecule?
Answer: 30%

Question: And the Activity (Mus musculus [15])?
Answer: 50%

Question: And the Activity (Mus musculus [16])?
Answer: 100%

Question: What about the Activity (Mus musculus [17]) of the same molecule?
Answer: 50%

Question: What about the Activity (Mus musculus [18]) of the same molecule?
Answer: 40%

Question: With `O=C(/C=C/c1ccc(F)cc1)NCCO` as the molecule, how does the Activity (Mus musculus [20]) read?
Answer: Active

Question: What about the Activity (Mus musculus [2]) of the same molecule?
Answer: inactive

Question: What about the ED50 (Mus musculus [3]) of the same molecule?
Answer: 45.6 mg/kg

Question: What about the TD50 [4] of the same molecule?
Answer: 98.3 mg/kg

Question: And the “Ratio TD50/ED50” value (Mus musculus [5])?
Answer: 2.2

Question: What does the source list for `O=C(/C=C/c1ccccc1Cl)NCCO`?
Answer: Activity (Mus musculus [20]): Active; Activity (Mus musculus [2]): inactive; ED50 (Mus musculus [3]): 59 mg/kg; TD50 [4]: 152 mg/kg; Ratio TD50/ED50 (Mus musculus [5]): 2.6

Question: With `O=C(CCc1ccccc1)NCCO` as the molecule, how does the Activity (Mus musculus [1]) read?
Answer: inactive

Question: Which results are given for `O=C(/C=C/c1ccccc1F)NCCO`?
Answer: Activity (Mus musculus [6]): inactive; ED50 (Mus musculus [3]): 35.3 mg/kg; TD50 [4]: 219 mg/kg; Ratio TD50/ED50 (Mus musculus [5]): 6.2

Question: For `O=C(/C=C/c1ccc(Cl)cc1Cl)NCCO`, which Activity (Mus musculus [1]) is on record?
Answer: inactive

Question: Which Activity (Mus musculus [2]) does the source give for `O=C(/C=C/c1ccccc1Br)NCCO` here?
Answer: inactive

Question: And the ED50 (Mus musculus [3])?
Answer: 68.2 mg/kg

Question: What about the TD50 [4] of the same molecule?
Answer: 228 mg/kg

Question: What about the “Ratio TD50/ED50” value (Mus musculus [5]) of the same molecule?
Answer: 3.3
